Laboratory results taken from ChEMBL document CHEMBL3124917, “Design, synthesis, and biological evaluation of deuterated C-aryl glycoside as a potent and long-acting renal sodium-dependent glucose cotransporter 2 inhibitor for the treatment of type 2 diabetes” (J Med Chem, 2014).

Test system: Rattus norvegicus
Experiment: Antidiabetic activity in Sprague-Dawley rat assessed as reduction in blood glucose AUC at 10 mg/kg, po administered 1 hr prior to glucose challenge measured after 60 to 120 mins by oral glucose tolerance test relative to control
Assay type: functional
Set-up: scale not given: the % may be the effect or the level left
Details: not given
Method in brief: (§1)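 Overnight-fasted male Sprague-Dawley rats, n = 5 per group, dosed orally at 0.1, 0.3, 1, 3 or 10 mg/kg in 30% PEG400 1 h before oral glucose challenge (20%, 2 g/kg). Blood glucose measured by glucometer from −60 to 120 min.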

Structure (SMILES)	Activity
[2H]C([2H])([2H])Oc1ccc(Cc2cc([C@@H]3O[C@H](CO)[C@@H](O)[C@H](O)[C@H]3O)ccc2Cl)cc1	5%

Test system: not listed separately
Experiment: AUC (0 to infinity) in Sprague-Dawley rat at 1 mg/kg, po by LC-MS/MS analysis
Assay type: ADME, organism-based
Set-up: time infinity, dose 1 mg/kg, route oral
Details: plasma
Method in brief: (§2)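 Male Sprague-Dawley rats, n = 4 per group, overnight-fasted. Oral gavage of 3 or 1 mg/kg in 30% PEG400; i.v. arm at 1 mg/kg. Orbital plexus blood taken under ether at 0.083–24 h; plasma deproteinized and assayed by LC-MS/MS. Noncompartmental parameters derived; mean ± SD reported.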

Structure (SMILES)	AUC(0-inf)
[2H]C([2H])([2H])Oc1ccc(Cc2cc([C@@H]3O[C@H](CO)[C@@H](O)[C@H](O)[C@H]3O)ccc2Cl)cc1	1020 ng·h/mL

Test system: Rattus norvegicus
Experiment: Antidiabetic activity in Sprague-Dawley rat assessed as urinary glucose excretion at 1 mg/kg, po administered 1 hr prior to glucose challenge measured after 1 to 24 hrs relative to dapagliflozin
Assay type: functional, Urine
Details: not given
Method in brief: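 Overnight-fasted Sprague-Dawley rats, n = 3 per group, dosed 1 mg/kg by oral gavage in 30% PEG400; controls received vehicle. Oral glucose (2 g/kg, 10 mL/kg) given 1 h post-dose. Urine collected in metabolic cages at 0–4 and 4–24 h, glucose measured on a biochemistry analyzer. Expressed as % of reference positive control; mean ± SD.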

Structure (SMILES)	Activity
[2H]C([2H])([2H])Oc1ccc(Cc2cc([C@@H]3O[C@H](CO)[C@@H](O)[C@H](O)[C@H]3O)ccc2Cl)cc1	2230 mg

Test system: not listed separately
Experiment: AUC (0 to infinity) in Sprague-Dawley rat at 3 mg/kg, po by LC-MS/MS analysis
Assay type: ADME, organism-based
Set-up: time infinity, dose 3 mg/kg, route oral
Details: plasma
Method in brief: as §2

Structure (SMILES)	AUC(0-inf)
[2H]C([2H])([2H])Oc1ccc(Cc2cc([C@@H]3O[C@H](CO)[C@@H](O)[C@H](O)[C@H]3O)ccc2Cl)cc1	7000 ng·h/mL

Test system: not listed separately
Experiment: Drug metabolism in Sprague-Dawley rat assessed as compound remaining at 50 mg/kg, po after 5 days by HPLC analysis
Assay type: ADME, organism-based
Set-up: dose 50 mg/kg, route oral
Details: in vivo, read-out: Drug metabolism

Structure (SMILES)	remaining at 120 h
[2H]C([2H])([2H])Oc1ccc(Cc2cc([C@@H]3O[C@H](CO)[C@@H](O)[C@H](O)[C@H]3O)ccc2Cl)cc1	87%

Test system: not listed separately
Experiment: Half life in Sprague-Dawley rat at 1 mg/kg, po by LC-MS/MS analysis
Assay type: ADME, organism-based
Set-up: dose 1 mg/kg, route oral
Details: in vivo
Method in brief: as §2

Structure (SMILES)	half-life
[2H]C([2H])([2H])Oc1ccc(Cc2cc([C@@H]3O[C@H](CO)[C@@H](O)[C@H](O)[C@H]3O)ccc2Cl)cc1	3.5 h

Test system: not listed separately
Experiment: Half life in Sprague-Dawley rat at 1 mg/kg, iv by LC-MS/MS analysis
Assay type: ADME, organism-based
Set-up: dose 1 mg/kg, route intravenous
Details: in vivo
Method in brief: as §2

Structure (SMILES)	half-life
[2H]C([2H])([2H])Oc1ccc(Cc2cc([C@@H]3O[C@H](CO)[C@@H](O)[C@H](O)[C@H]3O)ccc2Cl)cc1	2.69 h

Target: T1, Sodium/glucose cotransporter 2 (Homo sapiens, UniProt P31639)
T1 sequence (P31639 whole entry): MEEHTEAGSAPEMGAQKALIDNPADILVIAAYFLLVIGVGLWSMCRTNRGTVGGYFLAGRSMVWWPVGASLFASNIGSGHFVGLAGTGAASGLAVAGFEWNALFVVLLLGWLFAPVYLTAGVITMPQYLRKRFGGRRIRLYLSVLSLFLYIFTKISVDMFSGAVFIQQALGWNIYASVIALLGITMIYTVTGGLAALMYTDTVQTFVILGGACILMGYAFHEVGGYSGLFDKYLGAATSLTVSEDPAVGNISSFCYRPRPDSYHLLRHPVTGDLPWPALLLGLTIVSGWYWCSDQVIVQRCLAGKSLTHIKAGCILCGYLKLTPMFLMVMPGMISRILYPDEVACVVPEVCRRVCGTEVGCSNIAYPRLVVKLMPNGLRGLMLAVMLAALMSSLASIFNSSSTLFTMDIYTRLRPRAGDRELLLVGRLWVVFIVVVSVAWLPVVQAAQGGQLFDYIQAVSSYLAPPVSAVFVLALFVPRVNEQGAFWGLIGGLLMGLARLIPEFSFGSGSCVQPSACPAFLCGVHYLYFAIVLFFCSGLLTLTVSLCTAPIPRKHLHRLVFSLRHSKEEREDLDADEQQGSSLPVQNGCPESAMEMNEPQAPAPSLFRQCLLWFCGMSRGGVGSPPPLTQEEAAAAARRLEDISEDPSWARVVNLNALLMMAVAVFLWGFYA
Experiment: Inhibition of full length human SGLT2 assessed as methyl-alpha-D-[U-14C]glucopyranoside uptake after 1.5 hrs by cell-based topcount scintillation counting analysis
Details: not given

Structure (SMILES)	IC50
[2H]C([2H])([2H])Oc1ccc(Cc2cc([C@@H]3O[C@H](CO)[C@@H](O)[C@H](O)[C@H]3O)ccc2Cl)cc1	2.5 nM

Test system: not listed separately
Experiment: Oral bioavailability in Sprague-Dawley rat at 1 mg/kg by LC-MS/MS analysis
Assay type: ADME, organism-based
Details: in vivo
Method in brief: as §2

Structure (SMILES)	bioavailability
[2H]C([2H])([2H])Oc1ccc(Cc2cc([C@@H]3O[C@H](CO)[C@@H](O)[C@H](O)[C@H]3O)ccc2Cl)cc1	76.3%

Test system: Rattus norvegicus
Experiment: Antidiabetic activity in Sprague-Dawley rat assessed as reduction in blood glucose AUC at 3 mg/kg, po administered 1 hr prior to glucose challenge measured after 60 to 120 mins by oral glucose tolerance test relative to control
Assay type: functional
Set-up: scale not given: the % may be the effect or the level left
Details: not given
Method in brief: as §1

Structure (SMILES)	Activity
[2H]C([2H])([2H])Oc1ccc(Cc2cc([C@@H]3O[C@H](CO)[C@@H](O)[C@H](O)[C@H]3O)ccc2Cl)cc1	21.6%

Test system: Canis familiaris
Experiment: Antidiabetic activity in Beagle dog assessed as urinary glucose excretion at 0.03 mg/kg, po administered 1 hr prior to glucose challenge measured after 1 to 24 hrs relative to dapagliflozin
Assay type: functional, Canis lupus familiaris, Urine
Details: not given
Method in brief: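 Overnight-fasted beagle dogs, n = 3 per group, given 0.03 mg/kg orally by gavage in 10% PEG400; vehicle controls received 10% PEG400. Oral glucose (2 g/kg, 5 mL/kg) given 1 h post-dose. Urine collected in metabolic cages at 0–8 and 8–24 h, glucose read on a biochemistry analyzer. Expressed as % of reference positive control; mean ± SD.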

Structure (SMILES)	Activity
[2H]C([2H])([2H])Oc1ccc(Cc2cc([C@@H]3O[C@H](CO)[C@@H](O)[C@H](O)[C@H]3O)ccc2Cl)cc1	14700 mg

Test system: not listed separately
Experiment: Tmax in Sprague-Dawley rat at 1 mg/kg, po by LC-MS/MS analysis
Assay type: ADME, organism-based
Set-up: dose 1 mg/kg, route oral
Details: in vivo
Method in brief: as §2

Structure (SMILES)	Tmax
[2H]C([2H])([2H])Oc1ccc(Cc2cc([C@@H]3O[C@H](CO)[C@@H](O)[C@H](O)[C@H]3O)ccc2Cl)cc1	1.56 h
